Results reported in ChEMBL document CHEMBL4689842, “EUbOPEN Chemogenomics Library wave 1” (2021).
Several values for one entry are separate records, joined by “and”; a condition that tells them apart may be missing. Equal values may be shown once.

Key:
Format in all cases: toxicity, cell-based
U2OS [1] = test: Multiplex assay against U2OS; settings: human, 10 µM, compound concentration 10 uM
Summary of the method: (§1)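 On a CQ1 microscope at 37°C and 5% CO2, live cells were imaged after compound addition. They had been stained at seeding with Hoechst33342, BioTracker Green Microtubule Cytoskeleton Dye, MitoTracker Red and Annexin V Alexa Fluor 680. CellPathfinder machine-learning gating assigned cells to Hoechst high-intensity objects or normal cells, normal cells to healthy, pyknosed or fragmented nuclei, and pyknosed cells to mitotic or apoptotic. Tubulin, mitochondrial-mass and membrane-permeability phenotypes are per cents of healthy-nucleus cells.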

Fibroblast [2] = test: Multiplex assay against human fibroblast; settings: 10 µM, compound concentration 10 uM; summary of the method: as §1
U2OS [3] = test: Incucyte cell viability with U2OS; settings: human, 10 µM, compound concentration 10 uM; note: filed as whole numbers so only -1 and 0 and 1 occur
HEK-293T [4] = test: Multiplex assay against HEK293T; settings: human, 10 µM, compound concentration 10 uM; summary of the method: as §1;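 for Population Tubulin-Different-Phenotype (%): share of the cells with healthy nuclei that show this phenotype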
HEK-293T [5] = test: Incucyte cell viability with HEK293T; settings: human, 10 µM, compound concentration 10 uM; note: filed as whole numbers so only -1 and 0 and 1 occur
Fibroblast [6] = test: Incucyte cell viability with human fibroblast; settings: 10 µM, compound concentration 10 uM; note: filed as whole numbers so only -1 and 0 and 1 occur
[7] = 12 h, replicate number 1, timepoint 12 hours
[8] = 18 h, replicate number 1, timepoint 18 hours
[9] = 24 h, replicate number 1, timepoint 24 hours
[10] = 0 h, replicate number 1, timepoint 0 hours

CN1CCN(Cc2ccc(-c3cnc4[nH]cc(-c5ccc6[nH]ccc6c5)c4c3)cc2)CC1
Population Apoptotic (%) (U2OS [1]; 12 h, replicate 1): 81% and 75%
Population Hoechst High Intensity Objects (%) (U2OS [1]; 12 h, replicate 1): 11% and 4% and 8%
Population Membrane Permeable-Phenotype (%) (U2OS [1]; 12 h, replicate 1): 87% and 74% and 69%
Population Mitochondria Different-Phenotype (%) (U2OS [1]; 12 h, replicate 1): 64% and 37%
Population Mitotic Cells (%) (U2OS [1]; 12 h, replicate 1): 18% and 24% and 25%
Population Normal (%) (U2OS [1]; 12 h, replicate 1): 88% and 95% and 91%
Total Cell Count (U2OS [1]; 12 h, replicate 1): 171 and 167 and 190
Population Fragmented Nuclei (%) (U2OS [1]; 12 h, replicate 2): 17% and 14% and 13%
Population Hoechst High Intensity Objects (%) (U2OS [1]; 12 h, replicate 2): 6% and 15%
Population Membrane Permeable-Phenotype (%) (U2OS [1]; 12 h, replicate 2): 40% and 72% and 63%
Population Mitochondria Different-Phenotype (%) (U2OS [1]; 12 h, replicate 2): 100% and 96% and 36%
Population Normal (%) (U2OS [1]; 12 h, replicate 2): 94% and 84%
Total Cell Count (U2OS [1]; 12 h, replicate 2): 76 and 116 and 120
Population Apoptotic (%) (U2OS [1]; 24 h, replicate 1): 98% and 93% and 64%
Population Membrane Permeable-Phenotype (%) (U2OS [1]; 24 h, replicate 1): 100% and 90% and 39%
Population Normal (%) (U2OS [1]; 24 h, replicate 1): 90% and 76% and 93%
Total Cell Count (U2OS [1]; 24 h, replicate 1): 166 and 199 and 279
Population Apoptotic (%) (U2OS [1]; 24 h, replicate 2): 95% and 100% and 66%
Population Membrane Permeable-Phenotype (%) (U2OS [1]; 24 h, replicate 2): 40%
Population Mitochondria Different-Phenotype (%) (U2OS [1]; 24 h, replicate 2): 39%
Population Normal (%) (U2OS [1]; 24 h, replicate 2): 81% and 66% and 89%
Population Tubulin-Different-Phenotype (%) (U2OS [1]; 24 h, replicate 2): 18%
Total Cell Count (U2OS [1]; 24 h, replicate 2): 122 and 91 and 140
Population Apoptotic (%) (U2OS [1]; 48 h, replicate 1): 100%
Population Fragmented Nuclei (%) (U2OS [1]; 48 h, replicate 1): 31%
Population Healthy Nuclei (%) (U2OS [1]; 48 h, replicate 1): 2%
Population Hoechst High Intensity Objects (%) (U2OS [1]; 48 h, replicate 1): 14%
Population Membrane Permeable-Phenotype (%) (U2OS [1]; 48 h, replicate 1): 66%
Population Mitochondria Different-Phenotype (%) (U2OS [1]; 48 h, replicate 1): 100%
Population Mitotic Cells (%) (U2OS [1]; 48 h, replicate 1): 0%
Population Normal (%) (U2OS [1]; 48 h, replicate 1): 85%
Population Pyknosed Nuclei (%) (U2OS [1]; 48 h, replicate 1): 66%
Population Tubulin-Different-Phenotype (%) (U2OS [1]; 48 h, replicate 1): 100%
Total Cell Count (U2OS [1]; 48 h, replicate 1): 148
Population Fragmented Nuclei (%) (U2OS [1]; 48 h, replicate 2): 8%
Population Healthy Nuclei (%) (U2OS [1]; 48 h, replicate 2): 64%
Population Hoechst High Intensity Objects (%) (U2OS [1]; 48 h, replicate 2): 24%
Population Membrane Permeable-Phenotype (%) (U2OS [1]; 48 h, replicate 2): 100%
Population Normal (%) (U2OS [1]; 48 h, replicate 2): 75%
Population Pyknosed Nuclei (%) (U2OS [1]; 48 h, replicate 2): 27%
Population Tubulin-Different-Phenotype (%) (U2OS [1]; 48 h, replicate 2): 95%
Total Cell Count (U2OS [1]; 48 h, replicate 2): 80
Population Apoptotic (%) (Fibroblast [2]; 12 h, replicate 1): 47% and 85%
Population Fragmented Nuclei (%) (Fibroblast [2]; 12 h, replicate 1): 27% and 39% and 35%
Population Hoechst High Intensity Objects (%) (Fibroblast [2]; 12 h, replicate 1): 8% and 16% and 10%
Population Normal (%) (Fibroblast [2]; 12 h, replicate 1): 91% and 83% and 89%
Total Cell Count (Fibroblast [2]; 12 h, replicate 1): 208 and 291 and 107
Population Apoptotic (%) (Fibroblast [2]; 12 h, replicate 2): 50% and 73%
Population Mitotic Cells (%) (Fibroblast [2]; 12 h, replicate 2): 50% and 26%
Population Normal (%) (Fibroblast [2]; 12 h, replicate 2): 69% and 64% and 94%
Total Cell Count (Fibroblast [2]; 12 h, replicate 2): 113 and 71 and 76
Population Apoptotic (%) (Fibroblast [2]; 24 h, replicate 1): 73% and 68% and 81%
Population Fragmented Nuclei (%) (Fibroblast [2]; 24 h, replicate 1): 50% and 59% and 47%
Population Hoechst High Intensity Objects (%) (Fibroblast [2]; 24 h, replicate 1): 16% and 23% and 25%
Population Mitotic Cells (%) (Fibroblast [2]; 24 h, replicate 1): 26% and 31% and 18%
Population Normal (%) (Fibroblast [2]; 24 h, replicate 1): 83% and 76% and 75%
Population Apoptotic (%) (Fibroblast [2]; 24 h, replicate 2): 50% and 100%
Population Healthy Nuclei (%) (Fibroblast [2]; 24 h, replicate 2): 24% and 25% and 11%
Population Hoechst High Intensity Objects (%) (Fibroblast [2]; 24 h, replicate 2): 26% and 33% and 52%
Population Normal (%) (Fibroblast [2]; 24 h, replicate 2): 73% and 66% and 47%
Total Cell Count (Fibroblast [2]; 24 h, replicate 2): 136 and 91 and 73
Population Fragmented Nuclei (%) (Fibroblast [2]; 48 h, replicate 1): 75%
Population Healthy Nuclei (%) (Fibroblast [2]; 48 h, replicate 1): 13%
Population Hoechst High Intensity Objects (%) (Fibroblast [2]; 48 h, replicate 1): 28%
Population Membrane Permeable-Phenotype (%) (Fibroblast [2]; 48 h, replicate 1): 41%
Population Normal (%) (Fibroblast [2]; 48 h, replicate 1): 71%
Population Pyknosed Nuclei (%) (Fibroblast [2]; 48 h, replicate 1): 10%
Population Tubulin-Different-Phenotype (%) (Fibroblast [2]; 48 h, replicate 1): 58%
Total Cell Count (Fibroblast [2]; 48 h, replicate 1): 121
Population Apoptotic (%) (Fibroblast [2]; 48 h, replicate 2): 100%
Population Fragmented Nuclei (%) (Fibroblast [2]; 48 h, replicate 2): 79%
Population Healthy Nuclei (%) (Fibroblast [2]; 48 h, replicate 2): 11%
Population Hoechst High Intensity Objects (%) (Fibroblast [2]; 48 h, replicate 2): 40%
Population Membrane Permeable-Phenotype (%) (Fibroblast [2]; 48 h, replicate 2): 0%
Population Mitochondria Different-Phenotype (%) (Fibroblast [2]; 48 h, replicate 2): 0%
Population Mitotic Cells (%) (Fibroblast [2]; 48 h, replicate 2): 0%
Population Normal (%) (Fibroblast [2]; 48 h, replicate 2): 59%
Population Pyknosed Nuclei (%) (Fibroblast [2]; 48 h, replicate 2): 8%
Population Tubulin-Different-Phenotype (%) (Fibroblast [2]; 48 h, replicate 2): 50%
Total Cell Count (Fibroblast [2]; 48 h, replicate 2): 57
Growth Rate (U2OS [3]; 0 h, replicate number 2, timepoint 0 hours): 0
Growth Rate (U2OS [3]; [7]): 1
Growth Rate (U2OS [3]; [8]): 0
Growth Rate (U2OS [3]; [9]): 0
Population Fragmented Nuclei (%) (HEK-293T [4]; 12 h, replicate 1): 11% and 13% and 21%
Population Hoechst High Intensity Objects (%) (HEK-293T [4]; 12 h, replicate 1): 16% and 24% and 18%
Population Membrane Permeable-Phenotype (%) (HEK-293T [4]; 12 h, replicate 1): 20% and 12% and 28%
Population Normal (%) (HEK-293T [4]; 12 h, replicate 1): 83% and 75% and 81%
Population Pyknosed Nuclei (%) (HEK-293T [4]; 12 h, replicate 1): 59% and 81%
Population Membrane Permeable-Phenotype (%) (HEK-293T [4]; 12 h, replicate 2): 0% and 15%
Population Normal (%) (HEK-293T [4]; 12 h, replicate 2): 87% and 97%
Population Tubulin-Different-Phenotype (%) (HEK-293T [4]; 12 h, replicate 2): 66% and 53% and 95%
Population Fragmented Nuclei (%) (HEK-293T [4]; 24 h, replicate 1): 16%
Population Hoechst High Intensity Objects (%) (HEK-293T [4]; 24 h, replicate 1): 29% and 32% and 15%
Population Membrane Permeable-Phenotype (%) (HEK-293T [4]; 24 h, replicate 1): 11% and 15%
Population Normal (%) (HEK-293T [4]; 24 h, replicate 1): 70% and 67% and 84%
Population Membrane Permeable-Phenotype (%) (HEK-293T [4]; 24 h, replicate 2): 0% and 8% and 9%
Population Normal (%) (HEK-293T [4]; 24 h, replicate 2): 78% and 93%
Population Apoptotic (%) (HEK-293T [4]; 48 h, replicate 1): 90%
Population Fragmented Nuclei (%) (HEK-293T [4]; 48 h, replicate 1): 29%
Population Healthy Nuclei (%) (HEK-293T [4]; 48 h, replicate 1): 3%
Population Hoechst High Intensity Objects (%) (HEK-293T [4]; 48 h, replicate 1): 31%
Population Membrane Permeable-Phenotype (%) (HEK-293T [4]; 48 h, replicate 1): 0%
Population Mitotic Cells (%) (HEK-293T [4]; 48 h, replicate 1): 9%
Population Normal (%) (HEK-293T [4]; 48 h, replicate 1): 68%
Population Pyknosed Nuclei (%) (HEK-293T [4]; 48 h, replicate 1): 66%
Population Tubulin-Different-Phenotype (%) (HEK-293T [4]; 48 h, replicate 1): 80%
Total Cell Count (HEK-293T [4]; 48 h, replicate 1): 216
Population Apoptotic (%) (HEK-293T [4]; 48 h, replicate 2): 96%
Population Fragmented Nuclei (%) (HEK-293T [4]; 48 h, replicate 2): 17%
Population Healthy Nuclei (%) (HEK-293T [4]; 48 h, replicate 2): 7%
Population Hoechst High Intensity Objects (%) (HEK-293T [4]; 48 h, replicate 2): 18%
Population Membrane Permeable-Phenotype (%) (HEK-293T [4]; 48 h, replicate 2): 22%
Population Mitochondria Different-Phenotype (%) (HEK-293T [4]; 48 h, replicate 2): 100%
Population Mitotic Cells (%) (HEK-293T [4]; 48 h, replicate 2): 3%
Population Normal (%) (HEK-293T [4]; 48 h, replicate 2): 81%
Population Pyknosed Nuclei (%) (HEK-293T [4]; 48 h, replicate 2): 75%
Population Tubulin-Different-Phenotype (%) (HEK-293T [4]; 48 h, replicate 2): 100%
Total Cell Count (HEK-293T [4]; 48 h, replicate 2): 158
Growth Rate (HEK-293T [5]; [10]): 0
Growth Rate (HEK-293T [5]; 6 h, replicate number 2, timepoint 6 hours): 0
Growth Rate (HEK-293T [5]; [7]): 0
Growth Rate (HEK-293T [5]; [8]): 0
Growth Rate (HEK-293T [5]; [9]): 0
Growth Rate (Fibroblast [6]; [10]): 0
Growth Rate (Fibroblast [6]; [7]): 0
Growth Rate (Fibroblast [6]; [8]): 0
Growth Rate (Fibroblast [6]; [9]): 0
